Screening results deposited in PubChem by several laboratories.
Rows were chosen to be rich in hits. Some 3.1% of all compounds tested hit in one or more screens of this group.
VIM-2 inh = blocks Pseudomonas aeruginosa VIM-2 metallo-beta-lactamase | actives 0.89% (n = 290,000) | purified VIM-2, nitrocefin hydrolysis, epi-absorbance fluorescence | inhibition, % at 5.6 µM | AID 1527;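 active = inhibition above the mean of all tested compounds plus 3 SD, cutoff set per screening run, cut at about 7.5% in these data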;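 also: red hydrolysis product quenches plate fluorescence so inhibitors raise well fluorescence; 0% = enzyme with DMSO and 100% = DMSO without enzyme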
IMP-1 inhibitor = inhibitors of Pseudomonas aeruginosa IMP-1 metallo-beta-lactamase; purified IMP-1, nitrocefin hydrolysis, epi-absorbance fluorescence; inhibition, % at 5.6 µM; actives 0.45% (n = 290,000); AID 1556;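 active = inhibition above the mean plus 3 SD of all compounds in the same screening run, cut at about 4.5% in these data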;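 also: 0% = IMP-1 with DMSO and 100% = DMSO wells lacking enzyme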
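system = purified recombinant IMP-1 beta-lactamase | amount = 0.2 nM IMP-1, as dispensed | medium = HEPES buffer pH 7.1 with ZnSO4 and Brij 35 | times = 25 °C, 15 min preincubation, 25 min reaction | detection = plate fluorescence quenching by hydrolysis product, ex 480/em 530 nm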
SUMO HTRF inh = blocks human SUMOylation mediated by UBC9. HTRF SUMOylation assay, SAE1/SAE2 + UBC9, in vitro. inhibition, % at 35 µM. actives 0.36% (n = 290,000). AID 2006; in the data active = inhibition above about 50%, passing the limit was not always enough
Target sequence (P63279 whole entry, looked up): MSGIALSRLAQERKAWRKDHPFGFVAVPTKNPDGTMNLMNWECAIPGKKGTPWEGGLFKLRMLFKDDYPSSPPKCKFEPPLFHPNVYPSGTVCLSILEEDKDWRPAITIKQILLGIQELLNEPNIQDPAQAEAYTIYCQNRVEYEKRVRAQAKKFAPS
NS3 helicase inh = HCV NS3 helicase inhibition. NS3 helicase DNA unwinding, Cy5 molecular beacon fluorescence. inhibition, % at 10.9 µM. actives 0.56% (n = 290,000). AID 1800;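 active = inhibition above the mean of all tested compounds plus 3 SD, set per campaign, cut at about 35% in these data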;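 also: 0% = DMSO wells and 100% = thioflavine S control wells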
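Control set: DMSO versus 110 µM thioflavine S; Material: NS3 helicase fragment of HCV; Measured by: Cy5 fluorescence at 0 and 60 min, beacon hairpin quenching; Read-out basis: percent inhibition from t60/t0 fluorescence ratio; Times: reaction time 60 min, 25 °C; Repeats: single replicate; Compound dosing: single dose, 10.9 µM nominal final, DMSO 0.8% final.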
core dimer inh = blocks dimerization of HCV core protein; TR-FRET GST/Flag-core106 dimerization, 1536-well; inhibition, % at 5 µM; actives 0.33% (n = 300,000);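 active = inhibition above the mean of all tested compounds plus 3 SD, set per screening campaign, cut at about 45% in these data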
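Assay system: Tagged HCV core106 pair (GST and Flag) | Buffer or medium: KF-containing HEPES buffer, pH 7.45, DTT, CHAPS, BSA | Also added: Eu donor and XL665 acceptor anti-tag antibodies | Dosing: One concentration, 5 µM, in 0.5% DMSO | Timing: 4 h at 22.5 °C | Technique: TR-FRET 671 and 617 nm emission | Repeats: Singlicate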
PHOSPHO1 block = blocks human PHOSPHO1 phosphatase activity. actives 1.1% (n = 290,000). recombinant PHOSPHO1, absorbance phosphatase assay. AID 1565. inhibition, % at 13.3 µM; in the data active = inhibition above about 60%
Target sequence (Q8TCT1 whole entry, looked up): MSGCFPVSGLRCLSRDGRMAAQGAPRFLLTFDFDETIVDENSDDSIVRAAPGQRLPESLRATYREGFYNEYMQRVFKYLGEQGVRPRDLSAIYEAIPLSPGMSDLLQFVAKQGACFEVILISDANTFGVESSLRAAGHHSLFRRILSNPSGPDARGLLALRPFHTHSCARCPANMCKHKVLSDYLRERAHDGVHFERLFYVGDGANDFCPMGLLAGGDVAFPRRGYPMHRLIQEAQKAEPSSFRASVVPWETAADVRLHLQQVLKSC
* hit, by the source's call; · = no result given.

SMILES	VIM-2 inh	IMP-1 inhibitor	SUMO HTRF inh	NS3 helicase inh	core dimer inh	PHOSPHO1 block
CCOC(=O)c1c(C)cc(C)n2c1nc1ccccc12	11*	-4	21	4	0	29
COc1ccc([N+](=O)[O-])cc1NCc1ccccc1	-3	-3	-12	-8	-4	9
CCOc1ccc(S(=O)(=O)Nc2cc(Sc3ncn[nH]3)c3oc(=O)sc3c2)cc1	0	0	-35	18	-4	103*
COc1cc(/C=C(\CC(=O)O)c2nc3ccccc3s2)cc(OC)c1O	3	-3	28	4	-2	13
CCN1/C(=C/C=C/c2oc3ccc(-c4ccccc4)cc3[n+]2CC)Oc2ccc(-c3ccccc3)cc21	-1	4.6*	33	-35	1	24
C=CCNc1nc(-c2ccc(OC)cc2OC)cs1	-2	-2	0	-14	-4	61*
CCC(=O)Nc1cc(NC(=O)CSc2ncc(-c3ccc(F)cc3)n2Cc2ccco2)ccc1C	-3	-3	-16	3	13	72*
COc1cc(COCC(O)CN2CCN(CCN3C(=O)c4cccc5cccc(c45)C3=O)CC2)cc(OC)c1OC (stereo unspecified)	6	-4	-5	-16	-3	5
CCN(CC)S(=O)(=O)c1ccc(OC)c(NC(=O)Cc2cccs2)c1	-3	-4	23	16	50*	55
O=c1c2ccccc2oc2nc3ccn(Cc4ccncc4)c(=O)c3cc12	1	0	68*	7	·	4
CCN(CC)c1ccc(/C=N/NC(=O)c2nnn(-c3nonc3N)c2-c2ccc(C)cc2)cc1	-5	-1	33	-5	10	17
Cc1ccc(NC(=O)CN2C(=O)c3ccccc3S2(=O)=O)c(C)c1	0	-2	13	-6	11	39
CCCCC1(c2ccc(F)cc2)NC(=O)N(CC(=O)N2CCN(C(=O)c3ccco3)CC2)C1=O (stereo unspecified)	-1	-3	-3	1	10	36
O=C(NC(=S)Nc1ccccc1Cl)c1csnn1	-2	0	3	7	2	65*
CCCC(=O)Nc1nc(C)c(-c2csc(Nc3ccccc3OC)n2)s1	-1	-2	21	-10	2	86*
c1ccc(CSc2nc3ccccc3[nH]2)cc1	-2	-1	8	3	1	13
C=CCn1c(SCC(=O)N(C)C)nc2sc3c(c2c1=O)CCC3	8.4*	-1	-4	8	-1	12
CC(=O)Nc1ccc2c(c1)CCCC2=O	0	-2	5	8	-4	32
COC(=O)C(C)Oc1ccc(-c2nccc(-c3ccccn3)n2)cc1 (stereo unspecified)	-1	-6	12	9	-10	16
O=C(N/N=C/C1C(c2ccccc2)C1(Cl)Cl)c1cccc(Cl)c1 (stereo unspecified)	-3	-2	-15	13	-3	7
Cc1cc(=O)[nH]c2c(C)cc(S(=O)(=O)NCc3ccccc3)cc12	-5	-4	-1	-4	15	43
COc1cc(NC(=O)c2cc3nc(C4CC4)cc(C(F)(F)F)n3n2)c(OC)cc1Cl	0	0	26	9	4	60*
C=CCn1c(-c2ccc(F)cc2)n[nH]c1=S	-2	-4	0	-3	-5	8
O=C(Nc1ccc2oc(-c3ccccc3F)nc2c1)c1cncc(Br)c1	-1	-2	-8	-1	3	28
Cc1ccc(Cn2nnc3c(=O)[nH]c(C4CCN(S(=O)(=O)c5ccc(F)cc5)CC4)nc32)cc1	-3	18*	12	-10	18	-16
SMILES	VIM-2 inh	IMP-1 inhibitor	SUMO HTRF inh	NS3 helicase inh	core dimer inh	PHOSPHO1 block
CCc1ccccc1NC(=O)NC1CCCCCCC1	-2	-1	-1	2	·	23
C=CCn1c(-c2cccc3ccccc23)n[nH]c1=S	-5	-5	10	7	-6	95*
CCN(CC)CCSc1nnc2c3ccccc3n(CCc3ccccc3)c2n1	11*	-3	8	-18	3	36
Cc1nc2nc(-c3cccnc3)nn2c(C)c1Cl	11*	0	-10	9	1	14
C[N+]1=C2CCCCCN2C(O)(c2ccccc2)C1 (stereo unspecified)	1	-2	-5	-1	4	86*
N#CCC(=O)N/N=C/c1ccc(OCC(=O)Nc2ccc(F)cc2)cc1	-1	-2	6	-13	-3	-3
COc1cc(/C=C(\C#N)C(=O)NCc2ccccc2)ccc1OCc1ccc(C(=O)O)cc1	-3	-5	14	30	7	2
O=C(COc1ccc(Cl)cc1Cl)N1CCN(C(=O)c2ccco2)CC1	-2	-4	-16	2	5	40
CCOC(=O)c1c(NC(=O)C2C3CCC(O3)C2C(=O)O)sc2c1CCC(CC)C2 (stereo unspecified)	-2	-2	15	30	11	53
c1ccc2c(c1)[nH]c1c3ccccc3sc21	0	-2	-5	-10	-12	21
O=C(COc1ccc(Br)cc1)OCCN1CCCCC1	-2	-5	-2	10	-3	9
CCOC(=O)CCCC(=O)N1CCOCCOCCOCC1	0	0	2	2	-9	12
N=c1c(C(=O)NCC2CCCO2)cc2c(=O)n3ccccc3nc2n1C1CCCC1 (stereo unspecified)	1	-1	7	3	-6	-22
c1csc(-c2nn3cnnc3c3ccccc23)c1	12*	-3	12	8	4	-102
Cc1noc(C)c1C(=O)NCCc1c(C)[nH]c2ccccc12	1	1	14	-3	-9	14
O=C(CSc1nncs1)Nc1nccs1	·	·	·	·	-6	·
Cc1cc(C(=O)CSc2nnc(Nc3ccccc3F)s2)c(C)n1CC1CCCO1 (stereo unspecified)	2	0	8	4	·	94*
Cc1cccn2c(=O)c3cc(C(=O)N4CCCCC4)sc3nc12	12*	-2	24	-4	3	35
O=C(O)c1cc(-c2ccc(/C=C3/SC(=S)N(Cc4ccccc4)C3=O)o2)ccc1Cl	-1	0	46	23	·	65*
Cc1cc2n(c(=O)c1C#N)CCCN2c1cccc(Cl)c1	10*	3	19	0	1	-10
CCN(CC)CCNC(=O)Cn1cnc2sc(C)c(S(=O)(=O)N3CC(C)CC(C)C3)c2c1=O (stereo unspecified)	-4	-2	7	7	-8	39
O=C(O)CSc1c(-c2ccccc2)c2cc(Cl)ccc2[nH]c1=O	-1	-3	3	8	-20	-11
Cc1ccc(C2C(C=Nc3c(C)n(C)n(-c4ccccc4)c3=O)=C(c3ccccc3)Oc3ccccc32)cc1 (stereo unspecified)	-3	-4	9	1	46*	-10
COc1ccc(Cl)cc1NS(=O)(=O)c1cccc(C(=O)NCC(c2ccco2)N(C)C)c1 (stereo unspecified)	-3	-4	15	-47	-3	52
